Results: ChEMBL document CHEMBL4689842, “EUbOPEN Chemogenomics Library wave 1” (2021)
Values joined by “and” are separate entries in the source; they are usually repeats but may differ in a detail not shown here. Equal values may be shown once.

System: U2OS
Assay: Multiplex assay against U2OS
Type: toxicity, cell-based
Settings: human
In short: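 Live cells were stained at seeding with Hoechst33342, BioTracker Green Microtubule Cytoskeleton Dye, MitoTracker Red and Annexin V Alexa Fluor 680. Following compound addition, they were imaged on a CQ1 microscope at 37°C and 5% CO2 and gated by CellPathfinder machine learning into Hoechst high-intensity objects or normal cells, with normal cells split into healthy, pyknosed or fragmented nuclei and pyknosed cells into mitotic or apoptotic. Tubulin, mitochondrial-mass and membrane-permeability phenotypes are per cents of healthy-nucleus cells.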

[1] = 12 h, 10 µM, compound concentration 10 uM, replicate 1
[2] = 12 h, 10 µM, compound concentration 10 uM, replicate 2
[3] = 24 h, 10 µM, compound concentration 10 uM, replicate 1
[4] = 24 h, 10 µM, compound concentration 10 uM, replicate 2
[5] = 48 h, 10 µM, compound concentration 10 uM, replicate 1
[6] = 48 h, 10 µM, compound concentration 10 uM, replicate 2
[7] = 12 h, 1 µM, compound concentration 1 uM, replicate 1
[8] = 12 h, 1 µM, compound concentration 1 uM, replicate 2
[9] = 24 h, 1 µM, compound concentration 1 uM, replicate 1
[10] = 24 h, 1 µM, compound concentration 1 uM, replicate 2

For `CCOCCn1cc(C(=O)Nc2ccc(-n3nc(-c4cccnc4)cc3C(F)(F)F)cn2)ccc1=O` [BI 1935], the “Population Apoptotic (%)” value [1] was 22% and 50% and 42%, the “Population Healthy Nuclei (%)” value [1] was 82% and 63% and 91% and the “Population Hoechst High Intensity Objects (%)” value [1] was 4% and 8% and 3%. The “Population Mitotic Cells (%)” value [1] was 77% and 50% and 57%, the “Population Normal (%)” value [1] was 95% and 91% and 96% and the “Total Cell Count” value [1] was 162 and 131 and 216. For the same molecule, the “Population Apoptotic (%)” value [2] was 28% and 47% and 16%, the “Population Fragmented Nuclei (%)” value [2] was 5% and 8% and 12% and the “Population Healthy Nuclei (%)” value [2] was 77% and 65%. The “Population Hoechst High Intensity Objects (%)” value [2] was 10% and 7% and 9%, the “Population Mitochondria Different-Phenotype (%)” value [2] was 22% and 47% and 19% and the “Population Mitotic Cells (%)” value [2] was 71% and 52% and 83%. For the same molecule, the “Population Normal (%)” value [2] was 89% and 92% and 90%, the “Total Cell Count” value [2] was 89 and 79 and 129 and the “Population Apoptotic (%)” value [3] was 42% and 33% and 27%. For the same molecule, the “Population Healthy Nuclei (%)” value [3] was 62% and 86% and 91%, the “Population Hoechst High Intensity Objects (%)” value [3] was 6% and 3% and the “Population Mitochondria Different-Phenotype (%)” value [3] was 51% and 17% and 20%. The “Population Mitotic Cells (%)” value [3] was 57% and 66% and 72%, the “Population Normal (%)” value [3] was 93% and 96% and the “Total Cell Count” value [3] was 147 and 211 and 291. For the same molecule, the “Population Apoptotic (%)” value [4] was 46% and 40% and 66%, the “Population Fragmented Nuclei (%)” value [4] was 3% and 9% and the “Population Healthy Nuclei (%)” value [4] was 82% and 66%. The “Population Hoechst High Intensity Objects (%)” value [4] was 7% and 8%, the “Population Mitochondria Different-Phenotype (%)” value [4] was 27% and 50% and the “Population Mitotic Cells (%)” value [4] was 53% and 60% and 33%. For the same molecule, the “Population Normal (%)” value [4] was 92% and 91%, the “Population Tubulin-Different-Phenotype (%)” value [4] was 27% and 44% and 22% and the “Total Cell Count” value [4] was 101 and 92 and 149. The “Population Apoptotic (%)” value [5] was 51%, the “Population Fragmented Nuclei (%)” value [5] was 16% and the “Population Healthy Nuclei (%)” value [5] was 64%. The “Population Hoechst High Intensity Objects (%)” value [5] was 10%, the “Population Membrane Permeable-Phenotype (%)” value [5] was 15% and the “Population Mitochondria Different-Phenotype (%)” value [5] was 26%. The “Population Mitotic Cells (%)” value [5] was 48%, the “Population Normal (%)” value [5] was 89% and the “Population Pyknosed Nuclei (%)” value [5] was 19%. The “Population Tubulin-Different-Phenotype (%)” value [5] was 51%, the “Total Cell Count” value [5] was 178 and the “Population Apoptotic (%)” value [6] was 52%. The “Population Fragmented Nuclei (%)” value [6] was 7%, the “Population Healthy Nuclei (%)” value [6] was 73% and the “Population Hoechst High Intensity Objects (%)” value [6] was 4%. For the same molecule, the “Population Membrane Permeable-Phenotype (%)” value [6] was 17%, the “Population Mitochondria Different-Phenotype (%)” value [6] was 30% and the “Population Mitotic Cells (%)” value [6] was 47%. For the same molecule, the “Population Normal (%)” value [6] was 95%, the “Population Tubulin-Different-Phenotype (%)” value [6] was 40% and the “Total Cell Count” value [6] was 114.
With `C[C@@]1(C(=O)Nc2ccc(F)nc2)CCCN1c1nc(Nc2cc(C3CC3)n[nH]2)c2cccn2n1` [BMS-754807] the “Population Apoptotic (%)” value [7] was 25%, the “Population Fragmented Nuclei (%)” value [7] was 8% and the “Population Healthy Nuclei (%)” value [7] was 75%. The “Population Hoechst High Intensity Objects (%)” value [7] was 4%, the “Population Membrane Permeable-Phenotype (%)” value [7] was 61% and the “Population Mitochondria Different-Phenotype (%)” value [7] was 10%. For the same molecule, the “Population Mitotic Cells (%)” value [7] was 74%, the “Population Normal (%)” value [7] was 95% and the “Population Pyknosed Nuclei (%)” value [7] was 15%. The “Population Tubulin-Different-Phenotype (%)” value [7] was 78%, the “Total Cell Count” value [7] was 181 and the “Population Apoptotic (%)” value [8] was 16%. For the same molecule, the “Population Fragmented Nuclei (%)” value [8] was 36%, the “Population Healthy Nuclei (%)” value [8] was 56% and the “Population Hoechst High Intensity Objects (%)” value [8] was 27%. For the same molecule, the “Population Membrane Permeable-Phenotype (%)” value [8] was 45%, the “Population Mitochondria Different-Phenotype (%)” value [8] was 25% and the “Population Mitotic Cells (%)” value [8] was 83%. The “Population Normal (%)” value [8] was 72%, the “Population Pyknosed Nuclei (%)” value [8] was 7% and the “Population Tubulin-Different-Phenotype (%)” value [8] was 62%. For the same molecule, the “Total Cell Count” value [8] was 117, the “Population Apoptotic (%)” value [1] was 41% and 56% and the “Population Fragmented Nuclei (%)” value [1] was 10% and 4%. The “Population Healthy Nuclei (%)” value [1] was 65% and 86%, the “Population Hoechst High Intensity Objects (%)” value [1] was 6% and 2% and the “Population Membrane Permeable-Phenotype (%)” value [1] was 6% and 9%. For the same molecule, the “Population Mitochondria Different-Phenotype (%)” value [1] was 71% and 27%, the “Population Mitotic Cells (%)” value [1] was 58% and 43% and the “Population Normal (%)” value [1] was 93% and 97%. For the same molecule, the “Population Pyknosed Nuclei (%)” value [1] was 24% and 8%, the “Total Cell Count” value [1] was 191 and 183 and the “Population Apoptotic (%)” value [2] was 33%. The “Population Fragmented Nuclei (%)” value [2] was 15% and 11%, the “Population Healthy Nuclei (%)” value [2] was 58% and 80% and the “Population Hoechst High Intensity Objects (%)” value [2] was 13% and 9%. The “Population Membrane Permeable-Phenotype (%)” value [2] was 22% and 16%, the “Population Mitochondria Different-Phenotype (%)” value [2] was 70% and 40% and the “Population Mitotic Cells (%)” value [2] was 66%. The “Population Normal (%)” value [2] was 86% and 90%, the “Total Cell Count” value [2] was 53 and 85 and the “Population Apoptotic (%)” value [9] was 38%. The “Population Fragmented Nuclei (%)” value [9] was 15%, the “Population Healthy Nuclei (%)” value [9] was 60% and the “Population Hoechst High Intensity Objects (%)” value [9] was 4%. For the same molecule, the “Population Membrane Permeable-Phenotype (%)” value [9] was 63%, the “Population Mitochondria Different-Phenotype (%)” value [9] was 32% and the “Population Mitotic Cells (%)” value [9] was 61%. For the same molecule, the “Population Normal (%)” value [9] was 95%, the “Population Pyknosed Nuclei (%)” value [9] was 24% and the “Population Tubulin-Different-Phenotype (%)” value [9] was 78%. For the same molecule, the “Total Cell Count” value [9] was 181, the “Population Apoptotic (%)” value [10] was 40% and the “Population Fragmented Nuclei (%)” value [10] was 41%. For the same molecule, the “Population Healthy Nuclei (%)” value [10] was 47%, the “Population Hoechst High Intensity Objects (%)” value [10] was 20% and the “Population Membrane Permeable-Phenotype (%)” value [10] was 41%. For the same molecule, the “Population Mitochondria Different-Phenotype (%)” value [10] was 30%, the “Population Mitotic Cells (%)” value [10] was 60% and the “Population Normal (%)” value [10] was 79%. The “Population Pyknosed Nuclei (%)” value [10] was 10%, the “Population Tubulin-Different-Phenotype (%)” value [10] was 51% and the “Total Cell Count” value [10] was 114. For the same molecule, the “Population Apoptotic (%)” value [3] was 28% and 49%, the “Population Fragmented Nuclei (%)” value [3] was 11% and 15% and the “Population Healthy Nuclei (%)” value [3] was 76% and 54%. For the same molecule, the “Population Hoechst High Intensity Objects (%)” value [3] was 5% and 8%, the “Population Membrane Permeable-Phenotype (%)” value [3] was 11% and 8% and the “Population Mitochondria Different-Phenotype (%)” value [3] was 51% and 74%. For the same molecule, the “Population Mitotic Cells (%)” value [3] was 71% and 50%, the “Population Normal (%)” value [3] was 94% and 91% and the “Population Pyknosed Nuclei (%)” value [3] was 11% and 30%. For the same molecule, the “Total Cell Count” value [3] was 187 and 184, the “Population Fragmented Nuclei (%)” value [4] was 17% and 12% and the “Population Healthy Nuclei (%)” value [4] was 47% and 74%. For the same molecule, the “Population Hoechst High Intensity Objects (%)” value [4] was 9% and 11%, the “Population Membrane Permeable-Phenotype (%)” value [4] was 22% and the “Population Mitochondria Different-Phenotype (%)” value [4] was 59% and 45%. For the same molecule, the “Population Mitotic Cells (%)” value [4] was 62% and 90%, the “Population Normal (%)” value [4] was 90% and 88% and the “Population Pyknosed Nuclei (%)” value [4] was 34% and 12%. For the same molecule, the “Population Tubulin-Different-Phenotype (%)” value [4] was 77% and 28%, the “Total Cell Count” value [4] was 51 and 89 and the “Population Apoptotic (%)” value [5] was 72%. The “Population Fragmented Nuclei (%)” value [5] was 26%, the “Population Healthy Nuclei (%)” value [5] was 21% and the “Population Hoechst High Intensity Objects (%)” value [5] was 11%. The “Population Membrane Permeable-Phenotype (%)” value [5] was 13%, the “Population Mitochondria Different-Phenotype (%)” value [5] was 75% and the “Population Mitotic Cells (%)” value [5] was 27%. For the same molecule, the “Population Normal (%)” value [5] was 88%, the “Population Pyknosed Nuclei (%)” value [5] was 52% and the “Population Tubulin-Different-Phenotype (%)” value [5] was 88%. The “Total Cell Count” value [5] was 193, the “Population Apoptotic (%)” value [6] was 66% and the “Population Fragmented Nuclei (%)” value [6] was 25%. For the same molecule, the “Population Healthy Nuclei (%)” value [6] was 30%, the “Population Hoechst High Intensity Objects (%)” value [6] was 20% and the “Population Membrane Permeable-Phenotype (%)” value [6] was 91%. For the same molecule, the “Population Mitochondria Different-Phenotype (%)” value [6] was 83%, the “Population Mitotic Cells (%)” value [6] was 33% and the “Population Normal (%)” value [6] was 80%. For the same molecule, the “Population Pyknosed Nuclei (%)” value [6] was 45%, the “Population Tubulin-Different-Phenotype (%)” value [6] was 91% and the “Total Cell Count” value [6] was 50.
